Assay type in all cases: functional
For experiment [1], the species on record is Mus musculus. Briefly: Antidepressant activity using apomorphine potentiation test in mice. The method in brief:
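Male CF-1 mice in groups of four got test compound i.p. (50 and 25 mg/kg) in 0.25% aqueous methylcellulose. 1 h later they got apomorphine 10 mg/kg s.c. and were watched 30 min for stereotyped gnawing and licking, each positive. If ≥3 were positive, the test was repeated at 0.3 log lower doses until ≤1 responded. ED50 and 95% CI by Spearman–Karber.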

The species named for experiment [2] is Mus musculus. Briefly: Antidepressant activity using oxotremorine antagonism test in mice.
For experiment [3], the species on record is Mus musculus. In words: Antidepressant activity using yohimbine potentiation test in mice.

In the case of `CCC(=O)N(c1ccc(Cl)c(Cl)c1)C1CCCC1N(C)C` (cis isomer) [ECLANAMINE], the ED50 in experiment [1] was more than 50 mg/kg; in experiment [2] it was 2 mg/kg; in experiment [3] it was 0.9 mg/kg.
As for `CCC(=O)N(c1ccc(Cl)c(Cl)c1)C1CCCC1N(C)C` (stereo in doubt; 6) [ECLANAMINE], the values for the ED50 in experiment [1], in experiment [2] and in experiment [3] were 10 mg/kg, 0.2 mg/kg and 0.4 mg/kg, respectively.
In the same order, the values of `CCC(=O)N(c1ccccc1)C1CCCC1N(C)C` (stereo in doubt; 16) are 0.8 mg/kg, 2 mg/kg and 3 mg/kg.
`CCC(=O)N(c1cccc(C)c1)C1CCCC1N(C)C` (stereo in doubt; 22): the ED50 worked out at 25 mg/kg in experiment [1] (Mus musculus, read-out: ED50); 1 mg/kg in experiment [2] (Mus musculus, read-out: ED50); 3 mg/kg in experiment [3] (Mus musculus, read-out: ED50).
Turning to `CCC(=O)N(c1ccc(C)cc1)C1CCCC1N(C)C` (stereo in doubt; 24), the ED50 is 10 mg/kg in experiment [1], 10 mg/kg in experiment [2] and 30 mg/kg in experiment [3].
As to `CCC(=O)N(c1cccc(C)c1)C1CCCC1N(C)C` (stereo in doubt; 44), the ED50 was 25 mg/kg in experiment [1], 1 mg/kg in experiment [2] and 3 mg/kg in experiment [3].
Consider `CCC(=O)N(c1ccc(C)cc1)C1CCCC1N(C)C` (stereo in doubt; 45), for which the ED50 was found to be 10 mg/kg in experiment [1] (Mus musculus, read-out: ED50); 10 mg/kg in experiment [2] (Mus musculus, read-out: ED50); 30 mg/kg in experiment [3] (Mus musculus, read-out: ED50).
Take `CCC(=O)N(c1ccc(OC)cc1)C1CCCC1N(C)C` (stereo in doubt; 47): the ED50 in experiment [1] (Mus musculus, read-out: ED50) is more than 50 mg/kg; in experiment [2] (Mus musculus, read-out: ED50), 20 mg/kg; in experiment [3] (Mus musculus, read-out: ED50), 30 mg/kg.
As for `CN(C)CCCN1c2ccccc2CCc2ccccc21.Cl` [IMIPRAMINE HYDROCHLORIDE], the ED50 was determined as 1 mg/kg in experiment [1] (Mus musculus, read-out: ED50); 1 mg/kg in experiment [2] (Mus musculus, read-out: ED50); 4 mg/kg in experiment [3] (Mus musculus, read-out: ED50).

The ED50 is the dose at which the effect has come halfway, by size or by number of responders.
